Experimental data: ChEMBL document CHEMBL5303300, “EUbOPEN Chemogenomics Library - Multiplex” (2023)
Several values for one entry are separate records, joined by “and”; a condition that tells them apart may be missing. Equal values may be shown once.

Tested on: U2OS
Test: Multiplex assay against U2OS
Format: toxicity, cell-based
Conditions: human, number of replicates 2
Procedure, shortened: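 Cells stained live at seeding with Hoechst33342, BioTracker Green Microtubule Cytoskeleton Dye, MitoTracker Red and Annexin V Alexa Fluor 680 were imaged on a CQ1 microscope at 37°C and 5% CO2 after compound addition. Their classification by CellPathfinder machine-learning gating ran from Hoechst high-intensity objects versus normal cells, to healthy, pyknosed or fragmented nuclei among normal cells, to mitotic or apoptotic among pyknosed cells. Tubulin, mitochondrial-mass and membrane-permeability phenotypes are per cents of healthy-nucleus cells.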

[1] = 12 h, 1 µM, compound concentration 1 uM
[2] = 12 h, 10 µM, compound concentration 10 uM
[3] = 24 h, 1 µM, compound concentration 1 uM
[4] = 24 h, 10 µM, compound concentration 10 uM
[5] = 48 h, 1 µM, compound concentration 1 uM
[6] = 48 h, 10 µM, compound concentration 10 uM

SMILES: CN(C)CCN(Cc1ccc(-c2ccc(CNCCc3ccccc3)cc2)cc1)C(=O)CCC1CCCC1.Cl.Cl
- Population Apoptotic (%) [1]: 77% and 66%
- Population Fragmented Nuclei (%) [1]: 17% and 9%
- Population Healthy Nuclei (%) [1]: 55% and 78%
- Population Hoechst High Intensity Objects (%) [1]: 0%
- Population Membrane Permeable-Phenotype (%) [1]: 0% and 6%
- Population Mitochondria Different-Phenotype (%) [1]: 36% and 27%
- Population Mitotic Cells (%) [1]: 22% and 33%
- Population Normal (%) [1]: 100%
- Population Pyknosed Nuclei (%) [1]: 26% and 11%
- Population Tubulin-Different-Phenotype (%) [1]: 42% and 43%
- Population Apoptotic (%) [2]: 100% and 99%
- Population Fragmented Nuclei (%) [2]: 7% and 5%
- Population Healthy Nuclei (%) [2]: 11% and 13%
- Population Hoechst High Intensity Objects (%) [2]: 0% and 2%
- Population Membrane Permeable-Phenotype (%) [2]: 100%
- Population Mitochondria Different-Phenotype (%) [2]: 100% and 88%
- Population Mitotic Cells (%) [2]: 0%
- Population Normal (%) [2]: 100% and 97%
- Population Pyknosed Nuclei (%) [2]: 80% and 81%
- Population Tubulin-Different-Phenotype (%) [2]: 100% and 88%
- Population Apoptotic (%) [3]: 78% and 64%
- Population Fragmented Nuclei (%) [3]: 10% and 23%
- Population Healthy Nuclei (%) [3]: 73% and 44%
- Population Hoechst High Intensity Objects (%) [3]: 0%
- Population Membrane Permeable-Phenotype (%) [3]: 7% and 5%
- Population Mitochondria Different-Phenotype (%) [3]: 39% and 57%
- Population Mitotic Cells (%) [3]: 21% and 35%
- Population Normal (%) [3]: 100%
- Population Pyknosed Nuclei (%) [3]: 16% and 32%
- Population Tubulin-Different-Phenotype (%) [3]: 44% and 36%
- Population Apoptotic (%) [4]: 100% and 96%
- Population Healthy Nuclei (%) [4]: 3% and 6%
- Population Hoechst High Intensity Objects (%) [4]: 0% and 3%
- Population Membrane Permeable-Phenotype (%) [4]: 100%
- Population Mitochondria Different-Phenotype (%) [4]: 100% and 88%
- Population Mitotic Cells (%) [4]: 0% and 3%
- Population Normal (%) [4]: 100% and 96%
- Population Pyknosed Nuclei (%) [4]: 76% and 87%
- Population Tubulin-Different-Phenotype (%) [4]: 100% and 88%
- Population Apoptotic (%) [5]: 80% and 83%
- Population Fragmented Nuclei (%) [5]: 26% and 10%
- Population Healthy Nuclei (%) [5]: 34% and 70%
- Population Hoechst High Intensity Objects (%) [5]: 0%
- Population Mitotic Cells (%) [5]: 20% and 16%
- Population Normal (%) [5]: 100%
- Population Pyknosed Nuclei (%) [5]: 40% and 18%
- Population Tubulin-Different-Phenotype (%) [5]: 58% and 62%
- Population Apoptotic (%) [6]: 93% and 97%
- Population Fragmented Nuclei (%) [6]: 8% and 14%
- Population Hoechst High Intensity Objects (%) [6]: 0% and 1%
- Population Membrane Permeable-Phenotype (%) [6]: 100%
- Population Mitochondria Different-Phenotype (%) [6]: 100%
- Population Mitotic Cells (%) [6]: 6% and 2%
- Population Normal (%) [6]: 100% and 98%
- Population Pyknosed Nuclei (%) [6]: 66% and 80%
- Population Tubulin-Different-Phenotype (%) [6]: 100%

SMILES: COc1cc(Br)c(S(=O)(=O)Nc2ccc(C(F)(F)F)c(O[C@@H]3CCN(C)C3)c2)cc1OC
- Population Fragmented Nuclei (%) [1]: 10% and 4%
- Population Healthy Nuclei (%) [1]: 80% and 88%
- Population Hoechst High Intensity Objects (%) [1]: 0%
- Population Membrane Permeable-Phenotype (%) [1]: 4% and 0%
- Population Mitochondria Different-Phenotype (%) [1]: 0%
- Population Mitotic Cells (%) [1]: 100% and 46%
- Population Normal (%) [1]: 100%
- Population Pyknosed Nuclei (%) [1]: 10% and 7%
- Population Tubulin-Different-Phenotype (%) [1]: 66% and 89%
- Population Apoptotic (%) [2]: 60% and 78%
- Population Healthy Nuclei (%) [2]: 67% and 85%
- Population Hoechst High Intensity Objects (%) [2]: 0%
- Population Membrane Permeable-Phenotype (%) [2]: 4% and 0%
- Population Mitochondria Different-Phenotype (%) [2]: 4% and 0%
- Population Mitotic Cells (%) [2]: 40% and 21%
- Population Normal (%) [2]: 100%
- Population Pyknosed Nuclei (%) [2]: 16% and 10%
- Population Tubulin-Different-Phenotype (%) [2]: 66% and 59%
- Population Apoptotic (%) [3]: 66% and 47%
- Population Fragmented Nuclei (%) [3]: 7% and 3%
- Population Healthy Nuclei (%) [3]: 85% and 88%
- Population Hoechst High Intensity Objects (%) [3]: 0%
- Population Membrane Permeable-Phenotype (%) [3]: 0% and 3%
- Population Mitochondria Different-Phenotype (%) [3]: 0%
- Population Mitotic Cells (%) [3]: 33% and 52%
- Population Normal (%) [3]: 100%
- Population Pyknosed Nuclei (%) [3]: 7%
- Population Tubulin-Different-Phenotype (%) [3]: 77% and 87%
- Population Fragmented Nuclei (%) [4]: 8% and 2%
- Population Healthy Nuclei (%) [4]: 75% and 85%
- Population Hoechst High Intensity Objects (%) [4]: 0%
- Population Membrane Permeable-Phenotype (%) [4]: 0% and 2%
- Population Mitochondria Different-Phenotype (%) [4]: 3% and 2%
- Population Mitotic Cells (%) [4]: 83% and 48%
- Population Normal (%) [4]: 100%
- Population Pyknosed Nuclei (%) [4]: 16% and 11%
- Population Tubulin-Different-Phenotype (%) [4]: 70% and 74%
- Population Apoptotic (%) [5]: 30% and 51%
- Population Healthy Nuclei (%) [5]: 69% and 89%
- Population Hoechst High Intensity Objects (%) [5]: 0%
- Population Membrane Permeable-Phenotype (%) [5]: 0% and 1%
- Population Mitochondria Different-Phenotype (%) [5]: 0%
- Population Mitotic Cells (%) [5]: 69% and 48%
- Population Normal (%) [5]: 100% and 99%
- Population Pyknosed Nuclei (%) [5]: 14% and 7%
- Population Tubulin-Different-Phenotype (%) [5]: 79% and 91%
- Population Apoptotic (%) [6]: 57% and 61%
- Population Fragmented Nuclei (%) [6]: 9% and 1%
- Population Healthy Nuclei (%) [6]: 79% and 91%
- Population Hoechst High Intensity Objects (%) [6]: 0%
- Population Membrane Permeable-Phenotype (%) [6]: 9% and 1%
- Population Mitochondria Different-Phenotype (%) [6]: 5% and 0%
- Population Mitotic Cells (%) [6]: 42% and 38%
- Population Normal (%) [6]: 100%
- Population Pyknosed Nuclei (%) [6]: 10% and 6%
- Population Tubulin-Different-Phenotype (%) [6]: 92% and 81%

SMILES: CCCN(CCc1cccs1)[C@H]1CCc2c(O)cccc2C1 [ROTIGOTINE]
- Population Apoptotic (%) [1]: 46% and 66%
- Population Fragmented Nuclei (%) [1]: 6% and 13%
- Population Healthy Nuclei (%) [1]: 84% and 76%
- Population Hoechst High Intensity Objects (%) [1]: 0%
- Population Mitochondria Different-Phenotype (%) [1]: 0%
- Population Mitotic Cells (%) [1]: 53% and 33%
- Population Normal (%) [1]: 100%
- Population Pyknosed Nuclei (%) [1]: 9% and 10%
- Population Tubulin-Different-Phenotype (%) [1]: 86% and 34%
- Total Cell Count [1]: 30
- Population Apoptotic (%) [2]: 62% and 50%
- Population Healthy Nuclei (%) [2]: 84% and 60%
- Population Hoechst High Intensity Objects (%) [2]: 0%
- Population Membrane Permeable-Phenotype (%) [2]: 4% and 13%
- Population Mitochondria Different-Phenotype (%) [2]: 1% and 0%
- Population Mitotic Cells (%) [2]: 37% and 50%
- Population Normal (%) [2]: 100%
- Population Pyknosed Nuclei (%) [2]: 11% and 15%
- Population Apoptotic (%) [3]: 57% and 80%
- Population Fragmented Nuclei (%) [3]: 1% and 6%
- Population Healthy Nuclei (%) [3]: 89% and 82%
- Population Hoechst High Intensity Objects (%) [3]: 0%
- Population Membrane Permeable-Phenotype (%) [3]: 2%
- Population Mitochondria Different-Phenotype (%) [3]: 0%
- Population Mitotic Cells (%) [3]: 42% and 20%
- Population Normal (%) [3]: 100%
- Population Pyknosed Nuclei (%) [3]: 8% and 10%
- Population Tubulin-Different-Phenotype (%) [3]: 88% and 39%
- Population Apoptotic (%) [4]: 48% and 66%
- Population Healthy Nuclei (%) [4]: 83% and 75%
- Population Hoechst High Intensity Objects (%) [4]: 0%
- Population Membrane Permeable-Phenotype (%) [4]: 0% and 9%
- Population Mitochondria Different-Phenotype (%) [4]: 1% and 2%
- Population Mitotic Cells (%) [4]: 51% and 33%
- Population Normal (%) [4]: 100%
- Population Pyknosed Nuclei (%) [4]: 13% and 10%
- Population Tubulin-Different-Phenotype (%) [4]: 62% and 46%
- Population Apoptotic (%) [5]: 35% and 83%
- Population Healthy Nuclei (%) [5]: 90% and 76%
- Population Hoechst High Intensity Objects (%) [5]: 0% and 1%
- Population Membrane Permeable-Phenotype (%) [5]: 1% and 6%
- Population Mitochondria Different-Phenotype (%) [5]: 0% and 4%
- Population Normal (%) [5]: 99% and 98%
- Population Pyknosed Nuclei (%) [5]: 6% and 9%
- Population Tubulin-Different-Phenotype (%) [5]: 93% and 35%
- Population Apoptotic (%) [6]: 66% and 57%
- Population Fragmented Nuclei (%) [6]: 8% and 2%
- Population Healthy Nuclei (%) [6]: 75% and 90%
- Population Hoechst High Intensity Objects (%) [6]: 0%
- Population Membrane Permeable-Phenotype (%) [6]: 6% and 1%
- Population Mitochondria Different-Phenotype (%) [6]: 3% and 0%
- Population Mitotic Cells (%) [6]: 33% and 42%
- Population Normal (%) [6]: 100% and 99%
- Population Pyknosed Nuclei (%) [6]: 15% and 6%
- Population Tubulin-Different-Phenotype (%) [6]: 62% and 78%
